SMILES strings stand for the structures.

The nature of the data set: Toxicity liver stage against HepG2, at 10uM. Format: cell-based. Also on record: test concentration 10 uM, cell line HepG2-A16-CD81EGFP. To be noted: human, HepG2-A16-CD81EGFP cells; read-out: INHIBITION
Summed up:
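Uninfected HepG2-A16-CD81EGFP cells, 3 × 10^3 per well, 1536-well, plated on prespotted compound at 10 μM final, parasite-free screening media added to match infected plates; puromycin 10 μM positive, DMSO 0.5% negative; run in parallel with 48 h PbLuc assay at 37 °C, 5% CO2; viability by CellTiter-Glo luminescence, normalized to controls.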
Take `O=C(NC[C@H]1OC[C@@H](N(CC2CC2)CC2CC2)[C@@H]1O)Nc1ccccc1`: the cytotoxicity at 10 µM was -2.62%.

Regarding `CC(=O)N1CCC(N2CCOC[C@H]2c2nc(-c3ccncc3)c[nH]2)CC1`, the cytotoxicity at 10 µM was found to be 1.58%. As for `CCOC(=O)[C@H]1[C@@H](O)C(=O)N(C)C12CCN(C(=O)CC1CCCC1)CC2`, the figure is -1%; as for `COCCCNC(=O)c1cc(-c2ccc(OC)cc2)nn1C`, 1.54%; as for `Cc1nnc2ccc(OCCNS(=O)(=O)c3cccs3)nn12`, -12.1%. For `O=C(c1ccc(F)cc1F)N(CC(F)(F)F)C1CCOCC1` the value was 1.24%; for `O=C(c1ccnnc1)N1CCO[C@H]2[C@@H](OCc3cccnc3)CC[C@@H]21`, 2.93%. Consider `COc1nn(C)c2c1CCCN(C(=O)c1ccccc1F)C2`, for which the cytotoxicity at 10 µM worked out at 11.5%.

As for `O=C1COC2(CCN(S(=O)(=O)C3CC3)CC2)CN1c1ccsc1`, the cytotoxicity at 10 µM stood at 6.12%.

On to `O=C(c1ccc2c(c1)OCO2)N1CCCSCC1CN1CCCC1` (configuration not stated), for which the cytotoxicity at 10 µM was 6.95%.

For the molecule `CCC(C)c1noc(C2CCN(C(=O)c3cccnc3)CC2)n1` (configuration not stated), the cytotoxicity at 10 µM was -10.7%. Take `O=C1CN(C(=O)C2CN(c3cccc(Cl)c3)CCO2)CCN1` (configuration not stated): the cytotoxicity at 10 µM was -1.77%.

With `O=C1NC2(CCN(CC(=O)N3CCOCC3)CC2)Nc2ccccc21`, the cytotoxicity at 10 µM was -1.71%. For `COCCC(=O)N1C[C@@H](c2cccc(OC)c2)[C@@]2(CCCCC(=O)N2)C1` the value was 9.47%. As for `CCCn1cc(S(=O)(=O)N(C)Cc2nonc2C)c(C)n1`, the figure is 12.7%; as for `CC(=O)N1C[C@H]2CCCN(S(=O)(=O)c3ccc(Cl)s3)[C@H]2C1`, -2.32%. As for `Cc1n[nH]c(C)c1CCC(=O)NCC1(O)CCN(c2ccccn2)C1` (configuration not stated), the figure is -1.08%; as for `c1ccc2ncc(CC3CNCCOC3)cc2c1` (configuration not stated), -3.93%; as for `COc1ncc(CN2CCCC2c2[nH]ncc2C(=O)N(C)C)cn1` (configuration not stated), -0.116%. On to `CNC(=O)C1(C)CN(Cc2cn(C)c3ccc(F)cc23)CCO1` (configuration not stated), for which the cytotoxicity at 10 µM worked out at 0.187%.

As to `O=C(NCCc1ccccc1)C1CCN(C(=O)Cn2cncn2)C1` (configuration not stated), the cytotoxicity at 10 µM stood at 2.55%. For `O=C(CNC(=O)C1(c2ccc(F)cc2F)CCC1)Nc1ccccn1` the value was -16.5%; for `Cc1ncc2c(n1)CN(CC1CCCCO1)CC2` (configuration not stated), -2.3%; for `Cc1ccc(CC(=O)NCC(O)c2cccc(C(F)(F)F)c2)cn1` (configuration not stated), -18.6%. For `Cc1ccc(S(N)(=O)=O)cc1C(=O)NC1CCCN(C)C1` (configuration not stated) the value was -1.96%; for `Cc1ncccc1NS(=O)(=O)Cc1cccc(F)c1`, 2.43%; for `O=C1CSc2ccc(C(=O)N3CCCC(n4cccn4)C3)cc2N1` (configuration not stated), -6.65%.

Turning to `Cc1ccc(C(F)(F)F)cc1NC(=O)C1CCCN1` (configuration not stated), the cytotoxicity at 10 µM was determined as 4.28%.

With `Cc1nc(C(=O)N(C)CC(F)(F)C(F)(F)F)c2ccccn12`, the cytotoxicity at 10 µM turned out to be 2.56%. For `CC1CCN(c2ccc(C(=O)N3CCCC3c3nncn3C)cn2)CC1` (configuration not stated), the cytotoxicity at 10 µM is -1.88%. As for `CN1C(=O)CCc2cc(NS(=O)(=O)Cc3cccc(F)c3)ccc21`, the figure is 3.6%; as for `O=C1CC2(CCSC2)C(=O)N1Cc1coc(-c2cccc(F)c2)n1` (configuration not stated), -0.237%. For `COc1ccc(Cl)cc1CCNC(=O)NCc1noc(C)n1` the value was -4.76%; for `CN(Cc1ccc(C#N)cc1)CC1CCS(=O)(=O)C1` (configuration not stated), -5.78%; for `CNC(=O)C1CCCCN1C(=O)c1cn(CCOC)c2ccccc12` (configuration not stated), -0.408%.

For the molecule `CC(C(=O)N1CCN(C(=O)c2ccc(F)cc2)CC1)n1ccnc1` (configuration not stated), the cytotoxicity at 10 µM is -2.2%.

As to `CC(O)CNCc1c[nH]nc1-c1cc2ccccc2o1` (configuration not stated), the cytotoxicity at 10 µM amounted to 0.788%. As for `NC(=O)COc1cccc(C(=O)NCc2ccc(Cl)s2)c1`, the figure is -0.935%; as for `Cc1c(CC(=O)N2CCSCC2)nnn1-c1cccc(Cl)c1`, -3.89%. For `Cc1ccc(O)c(CNC2CCc3nc(C)nn3C2)n1` (configuration not stated) the value was -1.08%; for `COc1cc(F)ccc1N(C)Cc1cccnc1`, -3.47%; for `Cc1cc(NCC2CC(=O)Nc3ccccc32)nc(C)n1` (configuration not stated), 0.344%. As for `O=C(NCCc1ccccn1)N1CCSC2(CCCCC2)C1`, the figure is -18.6%; as for `CCN(Cc1ccoc1)C(C(N)=O)c1cccc(Br)c1` (configuration not stated), 2.34%. As for `Cc1cccnc1CNC(=O)NC(C)Cc1c(C)nn(C)c1C` (configuration not stated), the cytotoxicity at 10 µM came to 3.92%. For `Cc1noc(CNC(=O)[C@@H](C)NC(=O)OC(C)(C)C)n1` the value was 4.91%; for `N#Cc1ccc(OCCN2CCNC(=O)C2c2cccs2)cc1` (configuration not stated), -2.62%; for `Cc1ccccc1C(CC(=O)N1CCc2sccc2C1)NC(N)=O` (configuration not stated), 0.0773%.

Turning to `CCc1cc(C(=O)N2CCc3c(ncn3CCc3ccccc3)C2)[nH]n1`, the cytotoxicity at 10 µM is -3.64%. As for `c1ccc(NCc2ccsc2)c(Cn2cncn2)c1`, the figure is 1.42%; as for `Cc1ccc(CNC2CCN(CCc3ccncc3)CC2)s1`, -13.9%.

For the molecule `CC(Sc1nnnn1C1CCOCC1)C(=O)NC1CCCCC1` (configuration not stated), the cytotoxicity at 10 µM was found to be 18.3%. For `Cc1nc(CN2CCCC(N(C)CCc3cccs3)C2)no1` (configuration not stated) the value was -21.8%; for `CO[C@H]1CCN(C(=O)Cc2ccccn2)[C@H]1Cc1ccncc1`, 2.26%; for `CN1CCN(c2ccc(C(=O)N3CCCC(c4ncc[nH]4)C3)cc2)CC1` (configuration not stated), 4.15%.

As for `O=C(c1cncc(NCC2COc3ccccc3C2)n1)N1CCOCC1` (configuration not stated), the cytotoxicity at 10 µM is -3.37%. For `CC(C)(C)N1CC(c2ncc(-c3ccc4c(c3)OCCO4)[nH]2)CC1=O` (configuration not stated) the value was 6.19%. For `O=C(CSCC1CC1)N1CCCC(c2nccn2Cc2cccnc2)C1` (configuration not stated), the cytotoxicity at 10 µM was determined as 3.86%. As for `COc1cccc(-c2cnnc(N(C)CCC3CCCCO3)n2)c1` (configuration not stated), the figure is 12.7%; as for `CCCc1n[nH]c(=O)n1[C@@H](CC)c1ccccc1`, -5.22%.

On to `Cn1cnnc1C1CCCN(Cc2nc(Cc3ccccc3)no2)C1` (configuration not stated), for which the cytotoxicity at 10 µM was -4.29%.

Turning to `COCCN(C)CC(=O)N1C[C@@H](C)[C@](O)(C(C)C)C1`, the cytotoxicity at 10 µM stood at 4.9%. For `COc1ccc(OC)c(C2CCN(CC(C)(C)N3CCOCC3)C2)c1` (configuration not stated) the value was -0.359%; for `C=C(C)COc1ccccc1CN1CCC(C(=O)NCC)C1` (configuration not stated), 11.6%.

For `Cn1cccc1-c1cc(C(=O)N2CCCC2C(F)(F)F)[nH]n1` (configuration not stated), the cytotoxicity at 10 µM was -0.968%. For `CC(C)[C@H]1CN(C(=O)CC2CCC2)C[C@@H]1N(C)C` the value was 8.91%; for `COc1ccc(CN2C[C@@H](CN(C)C)[C@@H](CO)C2)cc1OC`, -1.19%.

Turning to `Cc1ccc(C2(CN3CCCC3)CCNCC2)nc1`, the cytotoxicity at 10 µM is -12.8%. As for `COc1cc2nc3n(c(=O)c2cc1OC)CCN(C)CC3`, the figure is 2.39%. As for `CC1CCCN(CCNC(=O)c2ccn(-c3ccc(F)cc3)n2)C1` (configuration not stated), the figure is -0.734%.

Turning to `O=C(CN1C=Nc2ccccc2S1(=O)=O)NCc1ccccc1F`, the cytotoxicity at 10 µM is -3.73%. As for `CN(C)c1ccc(C(=O)N2CCCC(n3cccn3)C2)nn1` (configuration not stated), the figure is -4.43%; as for `Cc1cnc2c(S(=O)(=O)NCC3CCOC3)cccc2c1` (configuration not stated), -6.94%; as for `CC(C)(C)c1ncc(C(=O)NC(C(N)=O)c2ccccc2)s1` (configuration not stated), -1.96%.

Take `Cc1cc(NC(=O)CN(C)C2CCCN(c3cccnn3)C2)on1` (configuration not stated): the cytotoxicity at 10 µM was -5.93%.

Take `Cc1ccc(CC(=O)N2CCCC(c3nccs3)C2)cn1` (configuration not stated): the cytotoxicity at 10 µM is -2.01%. As for `Cc1ccc(N(CCC#N)C(=O)CN2CCCC2c2ccsc2)cc1` (configuration not stated), the figure is -9.01%; as for `CN(C)c1ccc(C(=O)N2CCCC2c2noc(C3CC3)n2)nn1` (configuration not stated), -8.36%; as for `CN(Cc1noc(C2CC2)n1)C1CCN(Cc2ncc[nH]2)C1` (configuration not stated), -1.87%. In the case of `CCc1cc(CNC(=O)N2CCC(Cc3cnn(C)c3)C2)on1` (configuration not stated), the cytotoxicity at 10 µM was -6.04%. For `CNc1nc(CNC(=O)Nc2cccc(Cl)c2OC)cs1` the value was -12.4%; for `Cn1cc(C(=O)CC2CCCN2C(=O)c2coc3ccccc23)cn1` (configuration not stated), -0.65%.

As to `CCNC(c1ccc(Cl)cc1)c1cccnc1` (configuration not stated), the cytotoxicity at 10 µM was determined as 5.71%. For `CS(=O)(=O)NCC1CCCN(C(=O)COCC(F)(F)F)C1` (configuration not stated) the value was -3.12%; for `CC(C(=O)NCc1ccnc(N2CCN(C)CC2)c1)n1cccn1` (configuration not stated), -10.2%; for `Cc1ncc2c(n1)CN(CCCc1nc3ccccc3o1)CC2`, 6.81%. As for `O=C(c1cccc(CNCC2CNc3ccnn3C2)c1)N1CCCC1` (configuration not stated), the figure is 6.26%. For `CCn1cc(NC(=O)NCC(O)CN2CCCCC2)cn1` (configuration not stated) the value was 3.75%. Take `O=C(Nc1cccnc1)[C@H]1C[C@H]2OCC[C@H]2N(C(=O)c2ccsc2)C1`: the cytotoxicity at 10 µM is -1.24%. `c1cncc(OC[C@]23COC[C@H]2CN(Cc2ccsc2)C3)c1`: the cytotoxicity at 10 µM came out at 14.7%.

As to `Fc1ccc(CN2CCC(c3n[nH]c4ncccc34)CC2)cc1F`, the cytotoxicity at 10 µM stood at 9.12%. For `c1cnc(NC2COC3(CCN(Cc4ccoc4)CC3)C2)nc1` (configuration not stated), the cytotoxicity at 10 µM is 2.11%. As for `CC(C)c1nn(C)c(N(C)C)c1CNCCC(=O)N(C)C`, the figure is -6.02%.

For the molecule `CS(=O)(=O)N1CCOCC2(CN(Cc3ccco3)CCO2)C1` (configuration not stated), the cytotoxicity at 10 µM was -5.04%. As for `Cn1cc(CN2CC[C@H]3O[C@@H](COCc4cccnc4)CC[C@H]32)cn1`, the figure is -73.8%; as for `O=C(C1=CCCCC1)N1CCC2(CC1)COC(COc1ccccn1)C2` (configuration not stated), -1.88%; as for `COC1COC2(CCN(Cc3ccccc3F)CC2)C1` (configuration not stated), -5.58%.

Values taken from ChEMBL document CHEMBL4513216, “Probing the Open Global Health Chemical Diversity Library for Multistage-Active Starting Points for Next-Generation Antimalarials” (ACS Infect Dis, 2020).
